Compound activity from PubChem.
PolyA inh = polyadenylation inhibitors in yeast reporter cells, primary screen, luminescence, S. cerevisiae; 0.02% of 300,000 active; AID 1875, 2009; S. cerevisiae SKY197-pL101 polyadenylation reporter, beta-gal luminescence; efflux-impaired pdr1/pdr3 knockout yeast; score 100 = 6 SD above DMSO; activity score, % at 12 µM;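 active means lowest replicate activity score at least 50, where 100 means six control SD above control mean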;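 further: yeast exposed to compound for 9 h at 30 °C; higher score means more reporter readthrough which indicates perturbed polyadenylation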
CHT inh = inhibitors of human choline transporter CHT. High affinity choline transporter 1 (Homo sapiens), Q9GZV3. CHT-expressing cells, membrane potential dye, choline response; stronger effect = lower value. B-score at 10 µM. 0.86% of 310,000 active;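 active means B-score over 3 SD under the library average, and starting fluorescence ratio not unusually high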;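 further: choline stimulus applied at its EC90 after an EC20 pre-addition; B-score computed on integrated fluorescence ratio after choline addition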
Target sequence (Q9GZV3 whole entry, looked up): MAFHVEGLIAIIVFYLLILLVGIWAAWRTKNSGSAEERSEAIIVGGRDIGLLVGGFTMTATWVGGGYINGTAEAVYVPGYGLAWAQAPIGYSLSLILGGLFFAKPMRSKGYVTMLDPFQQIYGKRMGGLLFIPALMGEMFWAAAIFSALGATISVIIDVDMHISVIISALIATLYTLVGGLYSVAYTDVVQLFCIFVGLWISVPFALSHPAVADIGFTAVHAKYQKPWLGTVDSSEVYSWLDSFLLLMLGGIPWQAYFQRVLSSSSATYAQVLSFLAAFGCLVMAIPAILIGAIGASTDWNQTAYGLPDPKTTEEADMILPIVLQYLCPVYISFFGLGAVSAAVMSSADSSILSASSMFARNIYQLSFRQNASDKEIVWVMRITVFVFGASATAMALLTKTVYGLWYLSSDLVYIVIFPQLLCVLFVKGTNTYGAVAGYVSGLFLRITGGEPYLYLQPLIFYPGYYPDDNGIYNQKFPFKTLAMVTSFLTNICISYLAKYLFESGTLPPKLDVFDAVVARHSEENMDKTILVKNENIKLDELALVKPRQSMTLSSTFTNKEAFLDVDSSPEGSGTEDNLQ
CHT allo act = CHT positive allosteric modulators, primary screen, cell-based, membrane potential dye, choline EC20; 0.49% of 310,000 active; B-score at 10 µM; CHT-expressing cells; stronger effect = higher value; LV-AA mutant CHT in HEK293 cells; High affinity choline transporter 1 (Homo sapiens), Q9GZV3; AID 488977, 2010;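 active means initial fluorescence not abnormally high and integrated response B-score, plate-corrected, over 3 SD above library mean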
T cruzi inh = inhibitors of intracellular T. cruzi growth, primary screen, luminescence, NIH3T3 host cells | T. cruzi beta-gal in NIH3T3, 90 h | inhibition, % (concentration not given with the values) | 1.4% of 300,000 active | AID 1885, 2009;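 active means mean inhibition across valid replicates above about 55%, limit read from the data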;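 further: signal also drops with host cell toxicity which is not excluded here; 0% = plate median of DMSO wells and 100% = zero luminescence signal; higher percent means less beta-gal luminescence so fewer parasites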
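Material: NIH/3T3 host cells with β-galactosidase reporter T. cruzi; Input: 5,000 host fibroblasts per well; Medium: DMEM, 2% fetal bovine serum; Compound: 50 nL DMSO compound solution per well; Schedule: 3 h host attachment, then at least 90 h co-culture; Detection: luminescent β-galactosidase signal after 60 min lysis.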
* = called active by the depositor; i = inactive; . = not tested or not shown; ! = a repeat was not active. Compounds with a hit are over-represented: about 2.6% of the library has one in this group of screens.

SMILES	PolyA inh	CHT inh	CHT allo act	T cruzi inh
COc1ccc(CNc2ncnc3sccc23)cc1	114*	i	i	-31
CCCCCCCC(=O)Nc1cc(C(=O)NCCC)ccc1N1CCC2(CC1)CC(c1ccccc1)=NO2	-27	i	i	57*
O=C(CC12CC3CC(CC(C3)C1)C2)NC(=S)Nc1ccc(CN2CCOCC2)cc1	-11	i	i	82*
Cc1ccc(NS(=O)(=O)c2ccc(NC(=O)c3ccccc3C(=O)O)cc2)c(C)c1	-2	i	i	64*
CCCCc1nnc(NC(=O)c2ccccc2OCc2c(C)noc2C)s1	-28	i	i	1
CC(CCN(C)C)OC(=O)c1ccc(C(C)c2ccccc2)o1 (stereo not given)	28	i	i	72*
O=C(Nc1ncc([N+](=O)[O-])s1)c1ccc2c(c1)OCO2	-6	i	i	27
Cc1nc(Nc2ccc(S(=O)(=O)N3CCCCC3C)cc2)c2nnn(Cc3ccccc3)c2n1 (stereo not given)	-2	i	i	64*
O=C(Oc1c(CN2CCOCC2)cc(Cl)c2cccnc12)c1ccc(F)cc1	-37	i	i	56*
CC(=O)c1ccc(N(CC(=O)NC2CCCCC2)C(=O)CNC(=O)c2cccs2)cc1	-3	i	i	3
COc1ccc(OCCCSc2ncccn2)cc1	-7	i	i	-5
COCCCNC1=C(Cl)C(=O)c2ccccc2C1=O	-25	i	i	2
COc1ccccc1C(c1nnnn1CC1CCCO1)N1CCC(C(N)=O)CC1 (stereo not given)	11	i	i	6
CCn1cc([N+](=O)[O-])c(C(=O)N2N=C(c3ccc(Cl)c(Cl)c3)CC2c2ccccc2O)n1 (stereo not given)	1	i	i	37
CCOC(=O)c1sc(NC(=O)CN2C(=O)NC3(CC(C)CC(C)(C)C3)C2=O)cc1C (stereo not given)	10	i	i	59*
COc1cc2c(cc1OC)C(c1ccccc1)N(C(=O)c1ccccc1)CC2 (stereo not given)	-27	i	i	9
O=C(NCc1ccncc1)c1cc(F)c(F)cc1Cl	11	i	i	-7
O=C(C1CCN(S(=O)(=O)c2cnc[nH]2)CC1)N(CCc1ccccc1)Cc1ccccc1	10	i	i	0
Cc1ccc(C(C)C)c(OCc2ccc(C(=O)N/N=C/c3cccc(O)c3O)cc2)c1	16	i	i	58*
C/C(=N\NC(=O)Cc1ccc(Cl)cc1)c1ccccc1O	-8	i	i	63*
COc1cccc(/C=N/n2c(N)c(S(=O)(=O)c3cccs3)c3nc4ccccc4nc32)c1OC	-14	i	i	35
Cn1cnc(S(=O)(=O)Nc2ccc(Cl)c(C(F)(F)F)c2)c1	0	i	i	-14
O=C(Cn1cnc([N+](=O)[O-])n1)NCc1ccccc1	5	i	i	79*
Cc1cc(C)n(C(=O)Cn2nc(C)c(Cl)c2C)n1	-8	i	i	-22
COc1ccc(/C=C/C(=O)Nc2cccnc2Cl)cc1	12	i	i	-12
SMILES	PolyA inh	CHT inh	CHT allo act	T cruzi inh
Cc1cc2c(c(=O)n1Cc1ccc3c(c1)OCO3)C(c1cccnc1)C(C#N)=C(N)O2 (stereo not given)	1	i	i	61*
O=C(/C(=C/c1ccc(Cl)cc1)c1nc2ccccc2[nH]1)c1ccccc1	-35	i	i	68*
Cc1ccc(CNc2ccc(N3CCOCC3)cc2)s1	3	i	i	1
CCOC(=O)c1c(NC(=O)/C=C/C(=O)O)sc(C)c1-c1ccc(Cl)cc1	-25	i	i	23
CCS(=O)(=O)C1=NSC2=NC(=O)/C(=C\c3ccc(OC(=O)c4ccco4)cc3)C(=N)N21	-9	i	i	4
COc1ccc(CCNC(=O)CNS(=O)(=O)c2ccc(Cl)cc2)cc1	-5	i	i	.
CC(=O)c1c(C)[nH]c(C(=O)Nc2nc(-c3ccc(-c4ccccc4)cc3)cs2)c1C	-3	i	i	69*
CCN1CCN(c2ccc(S(=O)(=O)N3CCOCC3)cc2NC(=O)c2ccc(Cl)s2)CC1	16	i	i	69*
CCCCn1c(=N)n(CC(=O)C(C)(C)C)c2ccccc21	5	i	i	62*
NC(=O)c1nsc(C(=O)N(CC(=O)NC2CCCC2)Cc2ccc3c(c2)OCO3)c1N	5	i	i	-10
O=C(NCCNC(=O)c1cc(OCC(F)(F)F)ccc1OCC(F)(F)F)Nc1cccc(C(F)(F)F)c1	9	i	i	-24
COc1cc(OC)cc(-c2nnc(NC(=O)c3ccc4c(c3)OCCO4)o2)c1	1	i	i	-49
Cn1nc([N+](=O)[O-])nc1Sc1ccc(Cl)cc1	-17	i	i	69*
O=C(CSc1nnc2ccc(-c3ccccn3)nn12)Nc1ccccc1F	22	i	i	-4
COc1cccc2sc(=NC(=O)CS(=O)(=O)c3ccc(Cl)cc3)n(C)c12	-18	i	i	60*
Cc1cc(C(=O)NCC(c2ccco2)N(C)C)ccc1[N+](=O)[O-] (stereo not given)	-2	i	i	-4
O=C(Nc1c2c(nn1-c1ccccc1)CS(=O)(=O)C2)c1ccccc1Br	20	i	i	-7
CCCc1cc(=O)[nH]c(SCC(=O)Nc2cccc3ccccc23)n1	7	i	i	-4
CC(CCc1ccccc1)NC(=O)/C=C/c1ccccc1 (stereo not given)	-13	i	i	11
O=C(Nc1ccccc1)Nc1ccc(S(=O)(=O)N2CCCCC2)cc1	2	i	i	-5
CCOC(=O)Cc1csc(SC(C)C(=O)NC2CCCCC2C)n1 (stereo not given)	6	i	i	1
COc1cc(=O)[nH]c(SC(C)C(=O)Nc2ccc3ccccc3c2)n1 (stereo not given)	-10	i	i	2
C=C[C@]1(C)C[C@@H](OC(=O)CSCCN(CC)CC)[C@]2(C)C(C)CC[C@]3(CCC(=O)[C@H]32)[C@@H](C)[C@@H]1O (stereo not given in full)	6	i	i	59*!
Oc1ccc(/C=N/Nc2nccnc2Cl)c(O)c1	13	i	i	59*
Cc1ccc2c(c1)N(CC(=O)N1CCCCC1C)C(=O)CO2 (stereo not given)	-13	i	i	-3
Cc1cc(C)n2nc(C(=O)NCc3cccc(C(F)(F)F)c3)nc2n1	-11	i	i	76*
